This is an account of results in ChEMBL document CHEMBL3244360, “Usnic acid derivatives as potential antineoplastic agents” (J Med Chem, 1979).

The source made the active and inactive calls. The rule behind the calls is not given here.

Tested on in one data set: not listed separately
Put plainly: Antineoplastic activity against mouse LCC cells allografted in mouse assessed as increase in host life span at 20 to 200 mg/kg relative to control. Particulars: dose mg/kg 20-200. The data set is classed as functional, Lewis lung carcinoma.
As to `CC(=O)C1=C(O)C=C2Oc3c(C(C)=O)c(O)c(C)c(O)c3[C@]2(C)C1=O` [(-)-USNIC ACID], the Activity was determined as 35%.

Tested on in another data set: not listed separately
Put plainly: Solubility of the compound in water at 25 degC measured per 100 ml. Particulars: buffer. It is filed as physicochemical.
In turn, `CC(=O)C1=C(O)C=C2Oc3c(C(C)=O)c(O)c(C)c(O)c3[C@]2(C)C1=O` [(-)-USNIC ACID] showed a solubility of less than 10 mg.

Tested on in a further data set: not listed separately
Briefly: Solubility of the compound in ethanol at 25 degC measured per 100 ml. It is filed as physicochemical.
Conditions: not given
Consider `CC(=O)C1=C(O)C=C2Oc3c(C(C)=O)c(O)c(C)c(O)c3[C@]2(C)C1=O` [(-)-USNIC ACID], for which the solubility came to 20 mg.

Tested on in the next data set: not listed separately
Briefly: Octanol-water partition coefficient, log P of the compound by high-performance liquid chromatography. The data set is classed as physicochemical.
Conditions: not given
With `CC(=O)C1=C(O)C=C2Oc3c(C(C)=O)c(O)c(C)c(O)c3[C@]2(C)C1=O` [(-)-USNIC ACID], the logP (commonly the decadic logarithm of the partition coefficient of the neutral form, usually between octanol and water) was 2.88.

Regarding `COC12CC(O)=C(C(C)=O)C(=O)C1(C)c1c(O)c(C)c(O)c(C(C)=O)c1O2` (mixture of isomers), the lipophilicity (logP) came out at 2.3.

On to `CC(=O)Oc1c(C)c(OC(C)=O)c2c(c1C(C)=O)OC1CC(=O)C(C(C)=O)=C(O)C21C` (mixture of isomers), for which the logP was found to be 2.3.

`CC(=O)Oc1c(C)c(O)c(C(C)=O)c2c1C1(C)C(=O)C(C(C)=O)=C(O)C=C1O2` (stereo not given): the logP was determined as 2.7.

For the compound `CC(=O)Oc1c(C)c(OC(C)=O)c2c(c1C(C)=O)OC1=CC(O)=C(C(C)=O)C(=O)C12C` (stereo not given), the logP worked out at 2.5.

Take `CC(=O)c1c(O)c(C)c(O)c2c1OC1=Cc3c(c(C)nn3C)C(=O)C12C` (stereo not given): the logP was 2.8.

Compound `CC(=O)C1=C(O)CC2Oc3c(C(C)=O)c(O)c(C)c(O)c3C2(C)C1=O` (stereo not given) returned a logP of 2.4.

The test system of a further data set is L1210. Put plainly: Growth inhibition of mouse L1210 cells at 0.14 umol/ml after 23 to 46 hrs by coulter counter analysis.
Conditions: not given
The data set is classed as functional, cell-based. In short, it runs like this:
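L1210 cells grown in RPMI 1630 with 16.7% heat-inactivated fetal calf serum and gentamicin 40 µg/mL. Exponentially growing cells were washed and seeded at 1 × 10^5 cells/mL. Drug was added in Me2SO to a final 1.39 ± 0.17 × 10^-7 mol/mL with continuous exposure at 37 °C. Coulter counts at 23 and 46 h gave percent inhibition versus untreated control.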
Turning to `CC(=O)C1=C(O)C=C2Oc3c(C(C)=O)c(O)c(C)c(O)c3[C@]2(C)C1=O` [(-)-USNIC ACID], the “growth inhibition (GI)” value is “Active”.

Take `COC12CC(O)=C(C(C)=O)C(=O)C1(C)c1c(O)c(C)c(O)c(C(C)=O)c1O2` (mixture of isomers): the “growth inhibition (GI)” value is “Active”.

On to `CC(=O)Oc1c(C)c(OC(C)=O)c2c(c1C(C)=O)OC1CC(=O)C(C(C)=O)=C(O)C21C` (mixture of isomers), for which the “growth inhibition (GI)” value is “Active”.

In the case of `CC(=O)Oc1c(C)c(O)c(C(C)=O)c2c1C1(C)C(=O)C(C(C)=O)=C(O)C=C1O2` (stereo not given), the “growth inhibition (GI)” value is “Active”.

On to `CC(=O)Oc1c(C)c(OC(C)=O)c2c(c1C(C)=O)OC1=CC(O)=C(C(C)=O)C(=O)C12C` (stereo not given), for which the “growth inhibition (GI)” value is “Active”.

On to `CC(=O)c1c(O)c(C)c(O)c2c1OC1=Cc3c(c(C)nn3C)C(=O)C12C` (stereo not given), for which the “growth inhibition (GI)” value is “Active”.

In the case of `CC(=O)C1=C(O)CC2Oc3c(C(C)=O)c(O)c(C)c(O)c3C2(C)C1=O` (stereo not given), the “growth inhibition (GI)” value is “Active”.

A further data set deals with P388. Put plainly: Antitumor activity against mouse P388 cells allografted in mouse assessed as host median survival time at 6 mg/kg/day, ip administered as gum acacia suspension on days 1 to 9 relative to control. It is filed as functional. As to conditions: route intraperitoneal. The procedure, abridged:
(§1)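 Tumored mice got the compound intraperitoneally as a gum acacia suspension once daily on days 1-9 (nine injections), with doses in (mg/kg)/day. Read-out was T/C, the median survival time of treated over control animals as a percentage. Dose-response assays were generally run in duplicate, and the highest T/C per assay is reported with its dose.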
As for `CC(=O)Oc1c(C)c(OC(C)=O)c2c(c1C(C)=O)OC1=CC(O)=C(C(C)=O)C(=O)C12C` (stereo not given), the T/C (in general, the ratio of treated to control) was determined as 115%.

A further data set relates to P388. Put plainly: Antitumor activity against mouse P388 cells allografted in mouse assessed as host median survival time at 25 mg/kg/day, ip administered as gum acacia suspension on days 1 to 9 relative to control. It is filed as functional. As to conditions: route intraperitoneal. In short, it runs like this:
as §1
As to `COC12CC(O)=C(C(C)=O)C(=O)C1(C)c1c(O)c(C)c(O)c(C(C)=O)c1O2` (mixture of isomers), the T/C stood at 128%.

Turning to `CC(=O)Oc1c(C)c(OC(C)=O)c2c(c1C(C)=O)OC1CC(=O)C(C(C)=O)=C(O)C21C` (mixture of isomers), the T/C was 108%.

With `CC(=O)C1=C(O)CC2Oc3c(C(C)=O)c(O)c(C)c(O)c3C2(C)C1=O` (stereo not given), the T/C stood at 118%.

The subject of the next data set is P388. Put plainly: Antitumor activity against mouse P388 cells allografted in mouse assessed as host median survival time at 50 mg/kg/day, ip administered as gum acacia suspension on days 1 to 9 relative to control. It is filed as functional. As to conditions: route intraperitoneal. The procedure, abridged: as §1
Consider `COC12CC(O)=C(C(C)=O)C(=O)C1(C)c1c(O)c(C)c(O)c(C(C)=O)c1O2` (mixture of isomers), for which the T/C stood at 122%.

As for `CC(=O)Oc1c(C)c(OC(C)=O)c2c(c1C(C)=O)OC1CC(=O)C(C(C)=O)=C(O)C21C` (mixture of isomers), the T/C is 112%.

With `CC(=O)c1c(O)c(C)c(O)c2c1OC1=Cc3c(c(C)nn3C)C(=O)C12C` (stereo not given), the T/C amounted to 118%.

In a further data set the test system is P388. Briefly: Antitumor activity against mouse P388 cells allografted in mouse assessed as host median survival time at 100 mg/kg/day, ip administered as gum acacia suspension on days 1 to 9 relative to control. Particulars: route intraperitoneal. It is filed as functional. The procedure, abridged:
as §1
In the case of `CC(=O)C1=C(O)C=C2Oc3c(C(C)=O)c(O)c(C)c(O)c3[C@]2(C)C1=O` [(-)-USNIC ACID], the T/C is reported as 141%.

For `CC(=O)C1=C(O)CC2Oc3c(C(C)=O)c(O)c(C)c(O)c3C2(C)C1=O` (stereo not given), the T/C is reported as 128%.

A further data set relates to P388. Briefly: Antitumor activity against mouse P388 cells allografted in mouse assessed as host median survival time at 200 mg/kg/day, ip administered as gum acacia suspension on days 1 to 9 relative to control. The data set is classed as functional. Particulars: route intraperitoneal. The procedure, abridged: as §1
Regarding `CC(=O)Oc1c(C)c(O)c(C(C)=O)c2c1C1(C)C(=O)C(C(C)=O)=C(O)C=C1O2` (stereo not given), the T/C is on record as 113%.

On to `CC(=O)Oc1c(C)c(OC(C)=O)c2c(c1C(C)=O)OC1=CC(O)=C(C(C)=O)C(=O)C12C` (stereo not given), for which the T/C is on record as 144%.

Tested on in another data set: not listed separately
Briefly: Antitumor activity against mouse LCC cells allografted in mouse assessed as host median survival time at 3 mg/kg/day, ip administered as gum acacia suspension on days 1 to 9 relative to control. The data set is classed as functional, Lewis lung carcinoma. Particulars: route intraperitoneal. In short, it runs like this: as §1
Consider `CC(=O)Oc1c(C)c(OC(C)=O)c2c(c1C(C)=O)OC1CC(=O)C(C(C)=O)=C(O)C21C` (mixture of isomers), for which the T/C was 104%.

Tested on in a further data set: not listed separately
Briefly: Antitumor activity against mouse LCC cells allografted in mouse assessed as host median survival time at 6 mg/kg/day, ip administered as gum acacia suspension on days 1 to 9 relative to control. It is filed as functional, Lewis lung carcinoma. Particulars: route intraperitoneal. In short, it runs like this: as §1
With `CC(=O)Oc1c(C)c(OC(C)=O)c2c(c1C(C)=O)OC1=CC(O)=C(C(C)=O)C(=O)C12C` (stereo not given), the T/C amounted to 111%.

Tested on in another data set: not listed separately
Briefly: Antitumor activity against mouse LCC cells allografted in mouse assessed as host median survival time at 12 mg/kg/day, ip administered as gum acacia suspension on days 1 to 9 relative to control. The data set is classed as functional, Lewis lung carcinoma. As to conditions: route intraperitoneal. The procedure, abridged: as §1
For `CC(=O)Oc1c(C)c(OC(C)=O)c2c(c1C(C)=O)OC1=CC(O)=C(C(C)=O)C(=O)C12C` (stereo not given), the T/C was determined as 117%.

With `CC(=O)c1c(O)c(C)c(O)c2c1OC1=Cc3c(c(C)nn3C)C(=O)C12C` (stereo not given), the T/C is listed as 103%.

`CC(=O)C1=C(O)CC2Oc3c(C(C)=O)c(O)c(C)c(O)c3C2(C)C1=O` (stereo not given): the T/C is reported as 107%.

Tested on in another data set: not listed separately
Briefly: Antitumor activity against mouse LCC cells allografted in mouse assessed as host median survival time at 25 mg/kg/day, ip administered as gum acacia suspension on days 1 to 9 relative to control. It is filed as functional, Lewis lung carcinoma. Particulars: route intraperitoneal. In short, it runs like this:
as §1
Consider `COC12CC(O)=C(C(C)=O)C(=O)C1(C)c1c(O)c(C)c(O)c(C(C)=O)c1O2` (mixture of isomers), for which the T/C was 122%.

In the case of `CC(=O)Oc1c(C)c(O)c(C(C)=O)c2c1C1(C)C(=O)C(C(C)=O)=C(O)C=C1O2` (stereo not given), the T/C was 118%.

Tested on in a further data set: not listed separately
Briefly: Antitumor activity against mouse LCC cells allografted in mouse assessed as host median survival time at 50 mg/kg/day, ip administered as gum acacia suspension on days 1 to 9 relative to control. As to conditions: route intraperitoneal. It is filed as functional, Lewis lung carcinoma. The procedure, abridged:
as §1
On to `COC12CC(O)=C(C(C)=O)C(=O)C1(C)c1c(O)c(C)c(O)c(C(C)=O)c1O2` (mixture of isomers), for which the T/C is reported as 106%.

In the case of `CC(=O)Oc1c(C)c(OC(C)=O)c2c(c1C(C)=O)OC1CC(=O)C(C(C)=O)=C(O)C21C` (mixture of isomers), the T/C was found to be 114%.

`CC(=O)Oc1c(C)c(O)c(C(C)=O)c2c1C1(C)C(=O)C(C(C)=O)=C(O)C=C1O2` (stereo not given): the T/C was determined as 112%.

Consider `CC(=O)C1=C(O)CC2Oc3c(C(C)=O)c(O)c(C)c(O)c3C2(C)C1=O` (stereo not given), for which the T/C is 107%.

Tested on in a further data set: not listed separately
Briefly: Antitumor activity against mouse LCC cells allografted in mouse assessed as host median survival time at 200 mg/kg/day, ip administered as gum acacia suspension on days 1 to 9 relative to control. It is filed as functional, Lewis lung carcinoma. Particulars: route intraperitoneal. In short, it runs like this: as §1
Turning to `CC(=O)c1c(O)c(C)c(O)c2c1OC1=Cc3c(c(C)nn3C)C(=O)C12C` (stereo not given), the T/C came to 112%.
